Experiment [1] concerns the target T1, Plasminogen (Homo sapiens, UniProt P00747). Kind of experiment: Inhibition of human plasmin. An outline of the steps:
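Human plasmin 0.7 µg/mL with 0.2 mM Chromozym-PL and varied inhibitor in Tris pH 8.1/NaCl buffer. Preincubated 15 min at 37 °C, then 30 min at 37 °C with substrate. A405 background-subtracted, % inhibition plotted for IC50.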

Experiment [2] concerns the target T2, Tissue-type plasminogen activator (Homo sapiens, UniProt P00750). Put plainly: Inhibition of human tPA at 100 uM. An outline of the steps: (§1)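 Human one-chain tPA (0.4 µg/mL final) with 0.1 mg/mL tPA stimulator, preincubated with inhibitor for 15 min at 37 °C in 75 mM Tris pH 8.1, 50 mM NaCl. Then incubated with 0.4 mM S-2288 substrate for 60 min at 37 °C. Absorbance read at 405 nm, background subtracted, and percent inhibition calculated.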
Target sequence in this assay (P00750 36-562 limits assumed): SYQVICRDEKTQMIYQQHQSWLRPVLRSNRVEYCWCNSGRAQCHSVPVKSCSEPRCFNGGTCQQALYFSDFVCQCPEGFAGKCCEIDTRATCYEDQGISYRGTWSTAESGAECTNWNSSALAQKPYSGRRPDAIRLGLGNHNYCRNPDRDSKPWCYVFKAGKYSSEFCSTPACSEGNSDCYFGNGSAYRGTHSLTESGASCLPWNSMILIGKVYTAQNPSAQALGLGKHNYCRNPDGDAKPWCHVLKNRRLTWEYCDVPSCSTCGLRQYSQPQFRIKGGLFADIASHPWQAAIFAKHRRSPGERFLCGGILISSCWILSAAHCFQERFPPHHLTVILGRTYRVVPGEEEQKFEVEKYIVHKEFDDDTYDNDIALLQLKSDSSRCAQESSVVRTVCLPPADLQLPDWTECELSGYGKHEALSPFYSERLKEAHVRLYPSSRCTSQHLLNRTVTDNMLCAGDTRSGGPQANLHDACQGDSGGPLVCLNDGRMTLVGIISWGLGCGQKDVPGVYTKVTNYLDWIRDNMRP

The target of experiment [3] is T2, Tissue-type plasminogen activator. Put plainly: Inhibition of human tPA. An outline of the steps:
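Human one-chain tPA 0.4 µg/mL (final) with 0.1 mg/mL tPA stimulator, preincubated 15 min at 37 °C with inhibitor in 75 mM Tris pH 8.1, 50 mM NaCl. Then 0.4 mM S-2288 (H-D-Ile-Pro-Arg-pNA) added, 60 min at 37 °C. A405 read after preincubation and after substrate incubation, background subtracted. IC50 from % inhibition vs concentration. Ki = IC50/(1+[S]/Km), Km 250 µM.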
Target sequence in this assay (P00750 whole entry): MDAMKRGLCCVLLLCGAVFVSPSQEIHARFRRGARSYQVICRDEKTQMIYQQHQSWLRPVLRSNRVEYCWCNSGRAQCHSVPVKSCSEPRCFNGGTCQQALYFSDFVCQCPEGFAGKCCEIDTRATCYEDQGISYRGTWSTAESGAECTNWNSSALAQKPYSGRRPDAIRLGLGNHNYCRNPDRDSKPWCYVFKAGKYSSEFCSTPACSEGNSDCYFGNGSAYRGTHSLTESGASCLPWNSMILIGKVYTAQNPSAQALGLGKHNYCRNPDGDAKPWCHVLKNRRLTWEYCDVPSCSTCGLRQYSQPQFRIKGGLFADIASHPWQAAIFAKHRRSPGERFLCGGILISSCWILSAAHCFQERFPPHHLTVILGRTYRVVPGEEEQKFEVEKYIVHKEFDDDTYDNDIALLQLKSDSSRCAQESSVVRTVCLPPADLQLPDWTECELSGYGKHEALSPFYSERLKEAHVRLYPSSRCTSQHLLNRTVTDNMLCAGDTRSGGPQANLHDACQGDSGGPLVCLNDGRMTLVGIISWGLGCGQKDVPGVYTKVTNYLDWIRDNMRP

The target in experiment [4] is Urokinase-type plasminogen activator (Homo sapiens, UniProt P00749).
In experiment [5] the target is T1, Plasminogen. Put plainly: Inhibition of human plasmin at 100 uM. In outline:
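Human plasmin (0.7 µg/mL) preincubated with inhibitor for 15 min at 37 °C in 75 mM Tris pH 8.1, 50 mM NaCl. Then incubated with 0.2 mM Chromozym-PL for 30 min at 37 °C. Absorbance read at 405 nm, background at time zero subtracted, and percent inhibition calculated.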

Experiment [6] deals with T2, Tissue-type plasminogen activator. Kind of experiment: Inhibition of human tPA at 30 uM. In outline:
as §1
Target sequence in this assay (P00750 36-562 limits assumed): as the sequence (P00750 36-562 limits assumed) above

Some results are limits rather than exact numbers.

T1 sequence (P00747 97-580 limits assumed): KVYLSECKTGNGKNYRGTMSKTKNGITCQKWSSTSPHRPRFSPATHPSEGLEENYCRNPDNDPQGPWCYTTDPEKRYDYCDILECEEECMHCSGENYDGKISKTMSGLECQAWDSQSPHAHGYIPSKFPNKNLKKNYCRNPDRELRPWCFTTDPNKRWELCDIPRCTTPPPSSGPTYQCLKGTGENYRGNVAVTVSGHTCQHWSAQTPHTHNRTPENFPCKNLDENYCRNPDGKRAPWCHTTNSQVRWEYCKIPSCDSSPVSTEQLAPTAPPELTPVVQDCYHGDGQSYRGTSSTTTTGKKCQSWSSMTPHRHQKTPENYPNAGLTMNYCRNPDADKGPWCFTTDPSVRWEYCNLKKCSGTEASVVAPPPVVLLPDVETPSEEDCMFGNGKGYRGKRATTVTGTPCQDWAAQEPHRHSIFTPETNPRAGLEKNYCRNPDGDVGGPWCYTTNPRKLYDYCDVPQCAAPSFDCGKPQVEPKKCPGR
T1 sequence (P00747 581-810 limits assumed): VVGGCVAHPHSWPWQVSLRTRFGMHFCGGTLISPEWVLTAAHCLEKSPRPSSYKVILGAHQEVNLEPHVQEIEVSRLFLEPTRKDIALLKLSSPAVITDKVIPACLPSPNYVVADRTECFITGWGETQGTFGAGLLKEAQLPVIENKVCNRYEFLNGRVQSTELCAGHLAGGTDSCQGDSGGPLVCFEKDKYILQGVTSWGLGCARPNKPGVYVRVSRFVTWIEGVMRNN

For the molecule `NC(N)=Nc1ncc(Cl)c2ccc(S(N)(=O)=O)cc12`, the inhibition constant (Ki) (at Plasminogen [1]; in experiment [3]) was greater than 100 µM in each case. Moreover, the inhibition – broadly, how much of the control response was suppressed – in experiment [2] is less than 50%.

On to `NC(N)=Nc1ncc(Cl)c2ccc(S(=O)(=O)NC3(C(=O)O)CCC3)cc12`, for which the results for the Ki (on Plasminogen [1]; in experiment [3]) were 16 µM and greater than 100 µM, respectively. In experiment [2], the inhibition was less than 50%.

On to `NC(N)=Nc1ncc(Cl)c2ccc(S(=O)(=O)NC3(C(=O)O)CCOCC3)cc12`, for which the values for the Ki (at Plasminogen [1]; in experiment [3]) were 41 µM and greater than 100 µM, respectively.

Take `NC(N)=Nc1nccc2ccc(S(N)(=O)=O)cc12`: the Ki (in general, a measure of affinity in units of concentration, obtained from inhibition or displacement) in experiment [4] was determined as 0.28 µM; at Plasminogen [1] it was 13 µM; in experiment [3], 24 µM.

On to `NC(N)=Nc1ncc(Cl)c2ccc(S(=O)(=O)N3CCC[C@H]3C(=O)O)cc12`, for which the figures for the Ki (in experiment [4]; on Plasminogen [1]; in experiment [3]) were 0.111 µM, greater than 100 µM and greater than 100 µM, respectively.

Take `NC(N)=Nc1ncc(Cl)c2ccc(S(=O)(=O)NC3(C(=O)O)CCCC3)cc12`: the Ki is 0.0058 µM in experiment [4], 14 µM on Plasminogen [1] and 38 µM in experiment [3].

`NC(N)=Nc1ncc(Cl)c2ccc(S(=O)(=O)NC3(C(=O)N4CCOCC4)CCCC3)cc12`: the Ki in experiment [4] is 0.0016 µM; at Plasminogen [1], greater than 30 µM; in experiment [3], 34.4 µM.

Turning to `NC(N)=Nc1ncc(Cl)c2ccc(S(=O)(=O)N3CCC[C@@H]3C(=O)O)cc12`, the Ki in experiment [4] is 0.0099 µM; on Plasminogen [1], greater than 100 µM; in experiment [3], greater than 100 µM. In addition, the inhibition in experiment [2] was less than 50%.

With `CN(CC(=O)O)S(=O)(=O)c1ccc2c(Cl)cnc(N=C(N)N)c2c1`, the Ki (at Plasminogen [1]; in experiment [3]) was greater than 100 µM each time. In experiment [2], this molecule registered an inhibition of less than 50%.

`NC(=O)[C@H]1CCCN1S(=O)(=O)c1ccc2c(Cl)cnc(N=C(N)N)c2c1` gave a Ki in experiment [4] of 0.054 µM.

`NC(N)=Nc1ncc(Cl)c2ccc(S(=O)(=O)N3CCC[C@@H]3CO)cc12`: in experiment [4], the inhibitory constant (Ki) turned out to be 0.16 µM.

As for `NC(N)=Nc1ncc(Cl)c2ccc(S(=O)(=O)NC3(C(=O)O)CCCCC3)cc12`, the figures for the Ki (in experiment [4]; at Plasminogen [1]; in experiment [3]) were 0.008 µM, 39 µM and greater than 100 µM, respectively.

In experiment [4], `NC(N)=Nc1ncc(Cl)c2ccc(S(=O)(=O)N3CC(C(=O)O)C3)cc12` returned a Ki of 0.33 µM.

For `CC(C)(CNS(=O)(=O)c1ccc2c(Cl)cnc(N=C(N)N)c2c1)C(=O)O`, the affinity in experiment [4], expressed as Ki, was 0.043 µM.

Regarding `NC(N)=Nc1ncc(Cl)c2ccc(S(=O)(=O)N3CCCC3)cc12`, the Ki (at Plasminogen [1]; in experiment [3]) was greater than 30 µM throughout.

With `CN1CCN(C(=O)C2(NS(=O)(=O)c3ccc4c(Cl)cnc(N=C(N)N)c4c3)CCCC2)CC1`, the inhibition constant (Ki) in experiment [4] came out at 0.0014 µM; at Plasminogen [1], 65 µM; in experiment [3], 34.7 µM.

For `NC(N)=Nc1ncc(Cl)c2ccc(S(=O)(=O)NCC(=O)O)cc12`, the Ki is 0.048 µM in experiment [4], greater than 30 µM on Plasminogen [1] and greater than 30 µM in experiment [3].

In experiment [4], `NC(N)=Nc1ncc(Cl)c2ccc(S(=O)(=O)N3CCOCC3)cc12` yielded a Ki of 0.33 µM.

As for `CCOC(=O)C1(NS(=O)(=O)c2ccc3c(Cl)cnc(N=C(N)N)c3c2)CCCC1`, the values for the Ki (in experiment [4]; at Plasminogen [1]; in experiment [3]) were 0.014 µM, greater than 100 µM and 23 µM, respectively. On Plasminogen [5], this molecule displayed an inhibition of less than 50%.

As for `NC(N)=Nc1ncc(Cl)c2ccc(S(=O)(=O)N3CCCC[C@@H]3C(=O)O)cc12`, the Ki (at Plasminogen [1]; in experiment [3]) was greater than 100 µM each time.

As to `NC(N)=Nc1ncc(Cl)c2ccc(S(=O)(=O)NCCC(=O)O)cc12`, the Ki in experiment [4] was 0.058 µM; on Plasminogen [1], greater than 100 µM; in experiment [3], greater than 100 µM.

As to `NC(N)=Nc1ncc(Cl)c2ccc(S(=O)(=O)N(CC(=O)O)CC3CCCC3)cc12`, the Ki in experiment [4] is 0.031 µM; on Plasminogen [1], 23 µM; in experiment [3] it was greater than 100 µM.

The molecule `NC(N)=Nc1ncc(Cl)c2ccc(S(=O)(=O)NC3CCCC3)cc12` came in with an inhibition in experiment [6] of less than 50%. Also, the inhibition constant (Ki) in experiment [4] was 0.071 µM; on Plasminogen [1], greater than 100 µM; in experiment [3], greater than 30 µM.

`C[C@@H](NS(=O)(=O)c1ccc2c(Cl)cnc(N=C(N)N)c2c1)C(=O)O` showed an inhibition constant (Ki) in experiment [4] of 0.028 µM.

With `C[C@@H](C(=O)O)N(Cc1ccccc1)S(=O)(=O)c1ccc2c(Cl)cnc(N=C(N)N)c2c1`, the Ki in experiment [4] is 0.027 µM; in experiment [3] it was greater than 100 µM.

`CN(C)CCNC(=O)C1(NS(=O)(=O)c2ccc3c(Cl)cnc(N=C(N)N)c3c2)CCCC1`: the Ki in experiment [4] was 0.03 µM; at Plasminogen [1], greater than 100 µM.

Regarding `CN(C)CCN(C1(C(=O)O)CCCC1)S(=O)(=O)c1ccc2c(Cl)cnc(N=C(N)N)c2c1`, the Ki at Plasminogen [1] amounted to 32 µM; in experiment [3], 23 µM.

In the case of `NC(N)=Nc1ncc(Cl)c2ccc(S(=O)(=O)N(CC(=O)O)c3ccccc3)cc12`, the inhibitory constant (Ki) in experiment [4] was 0.029 µM; at Plasminogen [1], greater than 100 µM; in experiment [3], greater than 100 µM.

Take `NC(N)=Nc1ncc(Cl)c2ccc(S(=O)(=O)N(CC(=O)O)Cc3ccccc3)cc12`: the Ki in experiment [4] was 0.035 µM; on Plasminogen [1], greater than 100 µM; in experiment [3], greater than 100 µM.

As for `CN1CCN(S(=O)(=O)c2ccc3c(Cl)cnc(N=C(N)N)c3c2)CC1`, in experiment [4], affinity was put at a Ki of 0.55 µM.

For `CC(C)[C@@H](NS(=O)(=O)c1ccc2c(Cl)cnc(N=C(N)N)c2c1)C(=O)O`, the figures for the inhibitory constant (Ki) (in experiment [4]; on Plasminogen [1]; in experiment [3]) were 0.019 µM, 16 µM and 38 µM, respectively.

On to `NC(N)=Nc1ncc(Cl)c2ccc(S(=O)(=O)Nc3ccccc3C(=O)O)cc12`, for which the Ki in experiment [4] is 0.086 µM; at Plasminogen [1], 33 µM; in experiment [3], greater than 100 µM.

Take `CN1CCC(NS(=O)(=O)c2ccc3c(Cl)cnc(N=C(N)N)c3c2)(C(=O)O)CC1`: the Ki in experiment [4] is 0.011 µM; on Plasminogen [1], 71 µM.

In the case of `CC(C)[C@H](NS(=O)(=O)c1ccc2c(Cl)cnc(N=C(N)N)c2c1)C(=O)O`, the Ki is 0.066 µM in experiment [4], 45 µM on Plasminogen [1] and greater than 100 µM in experiment [3].

`C[C@H](NS(=O)(=O)c1ccc2c(Cl)cnc(N=C(N)N)c2c1)C(=O)O`: the Ki in experiment [4] turned out to be 0.021 µM; on Plasminogen [1], 15 µM.

As to `CC(C)(C)[C@@H](NS(=O)(=O)c1ccc2c(Cl)cnc(N=C(N)N)c2c1)C(=O)O`, the inhibition constant Ki is 0.022 µM in experiment [4], greater than 100 µM on Plasminogen [1] and greater than 100 µM in experiment [3].

For the molecule `NC(N)=Nc1ncc(Cl)c2ccc(S(=O)(=O)NC3(C(=O)NCCO)CCCC3)cc12`, the Ki in experiment [4] is 0.01 µM; on Plasminogen [1], greater than 100 µM; in experiment [3] it was 108 µM.

Regarding `NC(N)=Nc1nccc2ccc(S(=O)(=O)Nc3ccccc3)cc12`, the Ki on Plasminogen [1] was 3.2 µM; in experiment [3], 15 µM.

For `NC(N)=Nc1ncc(Cl)c2ccc(S(=O)(=O)NC3(CO)CCCC3)cc12`, in experiment [4], the inhibitory constant (Ki) came out at 0.067 µM.

In the case of `NC(N)=Nc1ncc(Cl)c2ccc(S(=O)(=O)Nc3cccc(C(=O)O)c3)cc12`, the Ki in experiment [4] is 0.059 µM; on Plasminogen [1], 9.8 µM; in experiment [3], greater than 100 µM.

For the origin of these results see ChEMBL document CHEMBL1139871, “Selective urokinase-type plasminogen activator inhibitors. 4. 1-(7-sulfonamidoisoquinolinyl)guanidines” (J Med Chem, 2007).
